In ChEMBL document CHEMBL5712901, “DOT1L inhibition blocks multiple myeloma cell proliferation by suppressing IRF4-MYC signaling” (2019):
Calls of active or inactive are those of the source. The calls are words filed in the database; no cut-off is given here.

Key:
RPMI-8226 [1] = experiment: Induction of growth suppression in human RPMI-8226 cells assessed as reduction H3K79me3 at 1 uM for 3 days Western blot analysis; type: functional, cell-based; conditions: time 3.0 day
Outline: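 RPMI-8226 cells treated with 1 μM DOT1L inhibitor or DMSO for 3 days. H3K79 methylation probed by Western blot with […].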

KMS-11 = experiment: Antiproliferative activity against human KMS-11 cells treated 3 days at 1 uM; type: functional, cell-based; conditions: time 3.0 day
Outline: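 Cell lines in 6-well plates, 2 × 10^4 to 8 × 10^5 cells/well, exposed to DOT1L inhibitor at 0.25-1 μM or DMSO, with medium and drug refreshed every 3 days. Viability read with Cell Counting Kit-8 on a microplate reader. Values normalized to untreated cells; mean of 3 replications ± SEM.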

RPMI-8226 [2] = experiment: Antitumor activity against compound pretreated cells human RPMI-8226 cells at 1 uM for 3 days xenografted in SCID mouse assessed as reduction of tumor volume measured upto 36 days; type: functional, cell-based; conditions: time 39.0 day
Outline: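 Ex vivo pretreatment: RPMI-8226 cells exposed to 1 μM DOT1L inhibitor or DMSO for 3 days. Then 1 × 10^7 cells in 200 μl RPMI-1640 injected subcutaneously into the thighs of 6-week-old C.B-17 SCID mice, with drug-treated cells in the left thigh and DMSO cells in the right. Tumor measured every 3 days by calipers; volume = length × width²/2; n = 5, mean ± SEM.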

MM1.S [3] = experiment: Induction of apoptosis in human MM1.S cells assessed as late apoptotic cells at 1 uM for 6 days by annexin-V based propidium iodide staining based flow cytometric analysis (reference value: 4.85%); type: functional; conditions: time 6 day
RPMI-8226 [4] = experiment: Induction of apoptosis in human RPMI-8226 cells assessed as viable cells at 1 uM for 6 days by annexin-V based propidium iodide staining based flow cytometric analysis (reference value: 79.0%); type: functional; conditions: RPMI-8226, 144 h, time 6 day, read-out: Activity
RPMI-8226 [5] = experiment: Induction of apoptosis in human RPMI-8226 cells assessed as late apoptotic cells at 1 uM for 6 days by annexin-V based propidium iodide staining based flow cytometric analysis (reference value: 8.89%); type: functional; conditions: time 6 day
MM1.S [6] = experiment: Induction of apoptosis in human MM1.S cells assessed as viable cells at 1 uM for 6 days by annexin-V based propidium iodide staining based flow cytometric analysis (reference value: 77.4%); type: functional; conditions: 144 h, time 6 day, read-out: Activity
RPMI-8226 [7] = experiment: Induction of apoptosis in human RPMI-8226 cells assessed as necrotic cells at 1 uM for 3 days by annexin-V based propidium iodide staining based flow cytometric analysis (reference value: 3.40%); type: functional; conditions: time 3 day
MM1.S [8] = experiment: Induction of apoptosis in human MM1.S cells assessed as viable cells at 1 uM for 3 days by annexin-V based propidium iodide staining based flow cytometric analysis (reference value: 94.3%); type: functional; conditions: 72 h, time 3 day, read-out: Activity
RPMI-8226 [9] = experiment: Effect on human RPMI-8226 cells assessed as change in Myc mRNA level at 1 uM for 3 days by ChIP-qPCR analysis; type: functional, cell-based; conditions: time 3.0 day
Outline: (§1)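 ChIP-qPCR for H3K79me2 at IRF4-MYC signaling genes after 1 μM inhibitor or DMSO for 3 days. Signal normalized to input DNA. An intergenic region 28 kb upstream of KLF2 served as negative control. Mean of 3 replications ± SEM.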

MM1.S [10] = experiment: Effect on human MM1.S cells assessed as change in IRF4 mRNA level at 1 uM for 3 days by ChIP-qPCR analysis; type: functional, cell-based; conditions: time 3.0 day; outline: as §1
KMS-12-BM [11] = experiment: Effect on human KMS-12-BM cells assessed as change in IRF4 mRNA level by qRT-PCR analysis; type: functional, cell-based
Outline: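 Basal MYC and IRF4 mRNA in untreated cells measured by qRT-PCR. Normalized to ACTB; mean of 3 replications ± SEM.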

KMS-12-BM [12] = experiment: Effect on human KMS-12-BM cells assessed as decrease in IRF4 mRNA level at 1 uM for 6 days by qRT-PCR analysis; type: functional, cell-based; conditions: time 6.0 day
Outline: (§2)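 qRT-PCR of MYC and IRF4 after 1 μM DOT1L inhibitor for 6 days. Normalized to ACTB; mean of 3 replications ± SEM.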

KMS-12-PE [13] = experiment: Effect on human KMS-12-PE cells assessed as decrease in IRF4 mRNA level at 1 uM for 6 days by qRT-PCR analysis; type: functional, cell-based; conditions: time 6.0 day; outline: as §2
KMS-12-PE [14] = experiment: Antiproliferative activity against human KMS-12-PE cells assessed as reduction in cell viability measured at 1 uM for 18 days; type: functional, cell-based; conditions: time 18.0 day
U-266 = experiment: Antiproliferative activity against human U-266 cells assessed as reduction in cell viability measured at 1 uM for 18 days; type: functional, cell-based; conditions: time 18.0 day
RPMI-8226 [15] = experiment: Upregulation of BMF gene in human RPMI-8226 cells at 1 uM for 6 days by; type: functional, cell-based; conditions: time 6.0 day
RPMI-8226 [16] = experiment: Upregulation of CCDC96 gene in human RPMI-8226 cells at 1 uM for 6 days by; type: functional, cell-based; conditions: time 6.0 day
RPMI-8226 [17] = experiment: Upregulation of CPQ gene in human RPMI-8226 cells at 1 uM for 6 days by; type: functional, cell-based; conditions: time 6.0 day
Outline: (§3)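 Human myeloma lines RPMI-8226 and MM.1S exposed to 1 μM DOT1L inhibitor, or DMSO, for 6 days. Whole-genome expression profiled on gene expression microarray.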

RPMI-8226 [18] = experiment: Upregulation of EMID1 gene in human RPMI-8226 cells at 1 uM for 6 days by; type: functional, cell-based; conditions: time 6.0 day; outline: as §3
RPMI-8226 [19] = experiment: Upregulation of FZD1 gene in human RPMI-8226 cells at 1 uM for 6 days by; type: functional, cell-based; conditions: time 6.0 day; outline: as §3
RPMI-8226 [20] = experiment: Upregulation of GLYATL1 gene in human RPMI-8226 cells at 1 uM for 6 days by; type: functional, cell-based; conditions: time 6.0 day; outline: as §3
RPMI-8226 [21] = experiment: Upregulation of RGS1 gene in human RPMI-8226 cells at 1 uM for 6 days by; type: functional, cell-based; conditions: time 6.0 day
MM1.S [22] = experiment: Upregulation of APOL4 gene in human MM1.S cells at 1 uM for 6 days by; type: functional, cell-based; conditions: time 6.0 day
MM1.S [23] = experiment: Upregulation of BHLHE22 gene in human MM1.S cells at 1 uM for 6 days by; type: functional, cell-based; conditions: time 6.0 day
MM1.S [24] = experiment: Upregulation of CCL2 gene in human MM1.S cells at 1 uM for 6 days by; type: functional, cell-based; conditions: time 6.0 day
MM1.S [25] = experiment: Upregulation of CCR2 gene in human MM1.S cells at 1 uM for 6 days by; type: functional, cell-based; conditions: time 6.0 day
MM1.S [26] = experiment: Upregulation of CXCL10 gene in human MM1.S cells at 1 uM for 6 days by; type: functional, cell-based; conditions: time 6.0 day; outline: as §3
MM1.S [27] = experiment: Upregulation of FAM200B gene in human MM1.S cells at 1 uM for 6 days by; type: functional, cell-based; conditions: time 6.0 day; outline: as §3
MM1.S [28] = experiment: Upregulation of FBXO2 gene in human MM1.S cells at 1 uM for 6 days by; type: functional, cell-based; conditions: time 6.0 day; outline: as §3
MM1.S [29] = experiment: Upregulation of HLA-DMB gene in human MM1.S cells at 1 uM for 6 days by; type: functional, cell-based; conditions: time 6.0 day; outline: as §3
MM1.S [30] = experiment: Upregulation of HLA-DPB1 gene in human MM1.S cells at 1 uM for 6 days by; type: functional, cell-based; conditions: time 6.0 day; outline: as §3
MM1.S [31] = experiment: Upregulation of HLA-DRB5 gene in human MM1.S cells at 1 uM for 6 days by; type: functional, cell-based; conditions: time 6.0 day
MM1.S [32] = experiment: Upregulation of MYOF gene in human MM1.S cells at 1 uM for 6 days by; type: functional, cell-based; conditions: time 6.0 day
MM1.S [33] = experiment: Upregulation of PPP1R1C gene in human MM1.S cells at 1 uM for 6 days by; type: functional, cell-based; conditions: time 6.0 day

SMILES	Activity (RPMI-8226 [1])	Activity (KMS-11)	Activity (MM1.S [3]) [%]	viability at 1 µM (RPMI-8226 [4]) [%]	Activity (RPMI-8226 [5]) [%]	viability at 1 µM (MM1.S [6]) [%]	Activity (RPMI-8226 [7]) [%]	viability at 1 µM (MM1.S [8]) [%]	Activity (RPMI-8226 [9])	Activity (MM1.S [10])	Activity (KMS-12-BM [11])	Activity (KMS-12-BM [12])	Activity (KMS-12-PE [13])	Activity (KMS-12-PE [14])	Activity (U-266)	other results
CC(C)N(C[C@H]1O[C@@H](n2cnc3c(N)ncnc32)[C@H](O)[C@@H]1O)[C@H]1C[C@@H](CCc2nc3cc(C(C)(C)C)ccc3[nH]2)C1 [PINOMETOSTAT]	Active	Active	11.4	63.5	17.5	52.8	6.18	96.7	Active	Active	Active	Active	Active	Active	Active	Activity (RPMI-8226 [2]): Active
CC(C)N(CCCNC(=O)Nc1ccc(C(C)(C)C)cc1)C[C@H]1O[C@@H](n2cc(Br)c3c(N)ncnc32)[C@H](O)[C@@H]1O	Active	Active	11.7	60.9	20.2	42.4	6.32	92.3	Active	Active	Active	Active	Active	Active	Active	Activity (RPMI-8226 [15]): Active; Activity (RPMI-8226 [16]): Active; Activity (RPMI-8226 [17]): Active; Activity (RPMI-8226 [18]): Active; Activity (RPMI-8226 [19]): Active; Activity (RPMI-8226 [20]): Active; Activity (RPMI-8226 [21]): Active; Activity (MM1.S [22]): Active; Activity (MM1.S [23]): Active; Activity (MM1.S [24]): Active; Activity (MM1.S [25]): Active; Activity (MM1.S [26]): Active; Activity (MM1.S [27]): Active; Activity (MM1.S [28]): Active; Activity (MM1.S [29]): Active; Activity (MM1.S [30]): Active; Activity (MM1.S [31]): Active; Activity (MM1.S [32]): Active; Activity (MM1.S [33]): Active
